According to the array DNA melting data of Ke et al. (doi:10.1101/2024.01.08.574731):

How the values were obtained:
[1] = folding enthalpy; higher = less favourable; fluorescence melt of hairpins on a sequencing array, two-state fit; settings: sodium 0.088 M
Method in brief: (§1)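 Folding enthalpy and melting temperature come from bootstrapped two-state fits to Cy3 fluorescence of library hairpins carrying annealed Cy3 and quencher oligos on a sequenced MiSeq flow cell. Imaging was done in 50 mM Na-HEPES pH 8.0, 25 mM NaCl, stepping by 2.5 °C up to 60 °C, and signals were normalised to pre-quench Cy3 and to control constructs. Results of four replicates were combined by inverse variance, and fitted temperatures were raised by 9.35 °C to match UV melts.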

[2] = melting temperature; fluorescence melt of hairpins on a sequencing array, two-state fit, raised by 9.35 °C to match UV melts; settings: sodium 0.088 M
Method in brief: as §1

Sequence | folding enthalpy [1] [kcal/mol] | Tm [2] [°C]
GGATCCGAAAGGACCTCC ((((((....)))..))) | -15.5 | 47.2
CACGGGAAACCGTG (((((....))))) | -30.9 | 58.8
GATCATCACCATGATC ((((((....)))))) | -36.1 | 46.8
GATCGTCAAGACGATC ((((((....)))))) | -37.5 | 58.7
GCAAAAACGAAAGTTTGC (((..(((....)))))) | -26 | 43.2
CGCGGAAAAACCGCG ((...........)) | -29.7 | 65.7
GCCCTTGGAAACAAAGGC (((.(((....))).))) | -28.2 | 35.3
GATCTTAAGTAAGATC ((((((....)))))) | -25.5 | 42.8
GCTCGAGCGAAAGCTAGC (((..(((....)))))) | -13.2 | 39.1
GCCCCGGGAAACCAGGGC ((((.((....)).)))) | -33 | 55.5
GGTAAGCGAAAGCTCACC (((.(((....))).))) | -25.5 | 46.9
GCACACGGAAACGTACGC ((..(((....)))..)) | -25.2 | 35.6
GCCCAGCGAAAGCACGGC (((..((....))..))) | -18.4 | 52.1
GTTGTGGGAAACTGCAAC ((((..(....)..)))) | -12.7 | 39.3
GGCAGTGGAAACGCTGCC (((((.(....).))))) | -42.3 | 62.7
GGTTGCGGAAACGTAGCC ((.(.((....)).).)) | -27.3 | 40.2
GCAACGCGAAAGCAATGC (((..((....))..))) | -11.1 | 40.6
GCTTCCGCGAAAGCGAGC (((..(((....)))))) | -11 | 35.5
GATCTTTCCCAAGATC ((((((....)))))) | -33.4 | 42.6
GCTGACGAAAGTCACAGC ((((((....)))..))) | -15.4 | 45.3
GTGTCAGGAAACTAACAC ((((.((....)).)))) | -20.3 | 33.5
GCCTGCGGAAACGTAGGC ((((.((....)).)))) | -28 | 58
GCCAGGCGAAAGCCCTGC ((..(((....)))..)) | -12.4 | 45.1

Sequence | folding enthalpy [1] [kcal/mol] | Tm [2] [°C]
GTTTTTGGAAACAAGAAC (((.(((....))).))) | -19.6 | 32.7
GATCCGCCGCCGGATC ((((((....)))))) | -42.4 | 59
GCGTTTGAAAAAACGC ((((((....)))))) | -32.1 | 65.9
GCCTCGTCGAAAGACGGC (((..(((....)))))) | -8.04 | 49.6
GATCTGGGCTCAGATC ((((((....)))))) | -39.3 | 52.8
GATCCCAAGGGGATC ((((((...)))))) | -35.8 | 66.6
GTTCCCGGAAACGGGGAC ((.((((....)))).)) | -26.8 | 58.5
GCGACCGAAAGGTTTCGC ((((((....)))..))) | -24.1 | 49
GAAGCACGAAAGTGTTC (((.(((....)))))) | -13.4 | 36.1
GCAACGCGAAAGCGCTGC (((.(((....))).))) | -37.9 | 57.8
GTTTTGCGAAAGCAAAC (((.(((....)))))) | -13.8 | 46.1
GCTGTCGAAAGACTAGC ((((((....))).))) | -24.4 | 50.3
GGTTACCGAAAGGTTACC (((.(((....))).))) | -30.3 | 52.6
GTATCTGGAAACAGACAC ((.((((....)))).)) | -26.2 | 30.7
GCGAAGTATCGC ((((....)))) | -14.3 | 46.2
GTCGGACGAAAGTCAGAC (((.(((....))).))) | -39.9 | 59.3
GGGGTGGGAAACCACTCC ((.((((....)))).)) | -35.1 | 54.6
GGGCACGAAAGTGTGCCC ((((((....)))..))) | -27.1 | 64.5
GCGTGGCGAAAGCCGGGC ((..(((....)))..)) | -27 | 64.7
CCTCGGAAACGAGG (((((....))))) | -25.8 | 55.7
GCAACGCGAAAGCGTAGC ((.((((....)))).)) | -17.6 | 61.9
GATCGAAGAGTCGATC ((((((....)))))) | -31.6 | 47.5
GTGGAGGAAACTCCAC ((((((....)))))) | -35.2 | 60.1

Sequence | folding enthalpy [1] [kcal/mol] | Tm [2] [°C]
GCACCTCGAAAGAGATGC (((.(((....))).))) | -40.3 | 50.6
GATCAGCGACTGATC ((((((...)))))) | -33.1 | 46.8
GGTGACGAAAGTCTAACC ((((((....)))..))) | -18.2 | 42.2
GATCTGCTGCCAGATC ((((((....)))))) | -39.2 | 49.8
GTGATACGAAAGTAGCAC (((.(((....))).))) | -48.7 | 58.6
TAGGTGAAAACCTA (((((....))))) | -15.4 | 41.1
GATTATGCGAAAGCAATC (((..(((....)))))) | -9.91 | 23.4
GGTTCTGGAAACAGGACC (((.(((....))).))) | -45.3 | 50.6
GGGCTGGCGAAAGCCCCC (((..(((....)))))) | -12.9 | 52.1
GGATAGCGAAAGCTTCC (((.(((....)))))) | -19 | 48.1
GTGCTCGAAAGAGTCAC ((((((....))).))) | -26.7 | 49.7
GGGTACCGAAAGGTCCCC (((.(((....))).))) | -22.9 | 55.7
GTAAGTCGAAAGACATAC (((.(((....))).))) | -21.5 | 38.7
GAAAAGGAAACTTTTC ((((((....)))))) | -25.2 | 39.7
GTGATGAAAATCAC (((((....))))) | -22.8 | 49.6
GATCATAGAATGATC ((((((...)))))) | -36 | 48
GATCGGAGAGCCGATC ((((((....)))))) | -30.3 | 54.8
GGACTCACGAAAGTGTCC (((..(((....)))))) | -19.3 | 41.5
GTGTGGGGAAACTCACGC (.(((.(....).))).) | -28 | 44.7
GCGTATGGAAACGTACGC (((((.(....).))))) | -48 | 54.7
GAAAGCGAAAGCTTATTC ((((((....)))..))) | -10.9 | 32.7
GTCTCGGGAAACTGAGAC (((((.(....).))))) | -42.9 | 51.5
GGGTACGAAAGTATTCCC ((((((....)))..))) | -20.4 | 35.5

Sequence | folding enthalpy [1] [kcal/mol] | Tm [2] [°C]
GTTGCAGGAAACTGTAAC (((.(((....))).))) | -29.8 | 45.8
GATCCCCAACGGGATC ((((((....)))))) | -29.7 | 57.2
GCACTCGGAAACGAGCGC ((.((((....)))).)) | -38.9 | 55.2
GCAGGGCGAAAGCACGGC ((.(.((....)).).)) | -33.9 | 65
GCTCCCGAAAGGGAAAGC ((((((....)))..))) | -16.6 | 51.7
GGATTTCGAAAGAAGTCC (((.(((....))).))) | -36.2 | 49.3
GCTATGCGAAAGCCCAGC (((..((....))..))) | -11.6 | 29
GCGTAGCGAAAGCGTCGC (((..((....))..))) | -20.5 | 61.4
GACCGCGAAAGCGAGGTC ((((((....)))..))) | -19.2 | 56.6
GTGCTGCGAAAGCATCAC (((.(((....))).))) | -31.9 | 52
GCGGAGCGAAAGCCCCGC ((((.((....)).)))) | -35.3 | 68.7
GCCCTCGAAAGAGAGGC ((((((....))).))) | -31.1 | 58.2
GCTTCGCGAAAGCGCCGC ((..(((....)))..)) | -12.2 | 44.7
GCCGCGCGAAAGCTCTGC ((.(.((....)).).)) | -10.9 | 30.7
GCTACGCGAAAGCAGAGC (((..((....))..))) | -18.7 | 48.4
GATCCCAACGGGGATC ((((((....)))))) | -30.9 | 59.4
CGGCGCGGAAACGCCCCG (((.(((....))).))) | -17.5 | 52
GCTGAGACGAAAGTCAGC (((..(((....)))))) | -21.4 | 49.1
GCAGTGCGAAAGCGATGC (((..((....))..))) | -30.6 | 62.4
GATCGTGCAGACGATC ((((((....)))))) | -40.9 | 58.9
GATCCATGATTGGATC ((((((....)))))) | -38.4 | 51.9
GATCACAGTTGTGATC ((((((....)))))) | -35.7 | 60.4
GCCGTGCGAAAGCGCCGC ((.(.((....)).).)) | -14.4 | 50
